Results as given in ChEMBL document CHEMBL3352121, “Modulation of Activity Profiles for Largazole-Based HDAC Inhibitors through Alteration of Prodrug Properties” (ACS Med Chem Lett, 2014).

Key:
[1] = biological target: T1, Histone deacetylase 4 (Homo sapiens, UniProt P56524); assay: Inhibition of HDAC4 (unknown origin) incubated for 30 mins in presence of BSA and DTT by fluorescence assay
Outline: (§1)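 Purified HDAC isoforms were tested up to a maximum of 1 μM. IC50 values are averages of duplicate experiments. Disulfide compounds were pretreated with DTT to reduce the disulfide bond.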

[2] = biological target: T2, Histone deacetylase 5 (Homo sapiens, UniProt Q9UQL6); assay: Inhibition of HDAC5 (unknown origin) incubated for 30 mins in presence of BSA and DTT by fluorescence assay; outline: as §1
[3] = biological target: T3, Histone deacetylase 7 (Homo sapiens, UniProt Q8WUI4); assay: Inhibition of HDAC7 (unknown origin) incubated for 30 mins in presence of BSA and DTT by fluorescence assay; outline: as §1
T3 sequence (Q8WUI4 whole entry): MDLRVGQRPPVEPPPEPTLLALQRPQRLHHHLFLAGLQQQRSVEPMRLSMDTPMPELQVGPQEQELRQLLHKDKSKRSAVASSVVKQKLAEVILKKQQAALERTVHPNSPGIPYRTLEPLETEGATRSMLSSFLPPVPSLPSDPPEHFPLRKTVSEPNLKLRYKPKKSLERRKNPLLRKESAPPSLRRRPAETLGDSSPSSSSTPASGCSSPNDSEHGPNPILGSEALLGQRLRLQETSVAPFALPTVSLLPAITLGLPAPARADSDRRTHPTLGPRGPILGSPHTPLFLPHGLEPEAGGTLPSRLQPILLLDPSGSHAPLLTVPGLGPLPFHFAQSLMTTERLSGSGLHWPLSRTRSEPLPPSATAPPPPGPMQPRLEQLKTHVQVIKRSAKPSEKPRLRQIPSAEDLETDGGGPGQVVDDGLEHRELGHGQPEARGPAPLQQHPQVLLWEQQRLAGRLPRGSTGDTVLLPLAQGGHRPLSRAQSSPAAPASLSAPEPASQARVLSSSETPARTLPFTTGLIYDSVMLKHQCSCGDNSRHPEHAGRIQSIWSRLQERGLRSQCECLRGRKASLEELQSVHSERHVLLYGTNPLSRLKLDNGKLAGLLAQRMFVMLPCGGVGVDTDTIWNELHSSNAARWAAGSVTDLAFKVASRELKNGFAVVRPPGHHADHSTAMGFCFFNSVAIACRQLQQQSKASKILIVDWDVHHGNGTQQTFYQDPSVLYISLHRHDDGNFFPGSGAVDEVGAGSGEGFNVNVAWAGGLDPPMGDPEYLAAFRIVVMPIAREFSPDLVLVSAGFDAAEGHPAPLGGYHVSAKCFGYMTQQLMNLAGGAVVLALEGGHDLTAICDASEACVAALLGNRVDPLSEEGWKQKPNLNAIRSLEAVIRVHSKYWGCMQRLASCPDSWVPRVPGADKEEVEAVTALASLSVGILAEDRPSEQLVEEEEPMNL

[4] = biological target: T4, Histone deacetylase 9 (Homo sapiens, UniProt Q9UKV0); assay: Inhibition of HDAC9 (unknown origin) incubated for 30 mins in presence of BSA and DTT by fluorescence assay; outline: as §1
[5] = biological target: T5, Polyamine deacetylase HDAC10 (Homo sapiens, UniProt Q969S8); assay: Inhibition of HDAC10 (unknown origin) incubated for 30 mins in presence of BSA and DTT by fluorescence assay; outline: as §1
T5 sequence (Q969S8 whole entry): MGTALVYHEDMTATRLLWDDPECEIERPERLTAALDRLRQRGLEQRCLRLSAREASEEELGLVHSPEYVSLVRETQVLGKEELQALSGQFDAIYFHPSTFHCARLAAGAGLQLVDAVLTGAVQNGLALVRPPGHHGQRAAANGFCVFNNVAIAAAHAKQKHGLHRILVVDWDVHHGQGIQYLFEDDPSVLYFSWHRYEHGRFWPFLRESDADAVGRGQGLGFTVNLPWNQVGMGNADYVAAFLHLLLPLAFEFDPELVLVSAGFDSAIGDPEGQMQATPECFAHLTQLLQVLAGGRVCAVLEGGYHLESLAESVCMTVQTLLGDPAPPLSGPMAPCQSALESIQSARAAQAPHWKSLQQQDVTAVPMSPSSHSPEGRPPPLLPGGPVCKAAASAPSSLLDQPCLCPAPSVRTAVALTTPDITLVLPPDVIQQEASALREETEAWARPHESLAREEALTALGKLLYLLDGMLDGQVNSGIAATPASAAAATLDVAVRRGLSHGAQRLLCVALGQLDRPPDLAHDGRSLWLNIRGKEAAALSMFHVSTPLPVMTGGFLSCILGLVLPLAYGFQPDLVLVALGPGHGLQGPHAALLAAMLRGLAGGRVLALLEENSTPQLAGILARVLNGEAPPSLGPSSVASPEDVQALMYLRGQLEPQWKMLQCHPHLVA

[6] = biological target: T1, Histone deacetylase 4; assay: Inhibition of HDAC4 (unknown origin) at 1 uM incubated for 30 mins in presence of BSA and DTT by fluorescence assay; outline: as §1
[7] = biological target: T2, Histone deacetylase 5; assay: Inhibition of HDAC5 (unknown origin) at 1 uM incubated for 30 mins in presence of BSA and DTT by fluorescence assay; outline: as §1
[8] = biological target: T6, Histone deacetylase 8 (Homo sapiens) (UniProt Q9BY41); assay: Inhibition of HDAC8 (unknown origin) at 1 uM incubated for 30 mins in presence of BSA and DTT by fluorescence assay; outline: as §1
T6 sequence (whole entry): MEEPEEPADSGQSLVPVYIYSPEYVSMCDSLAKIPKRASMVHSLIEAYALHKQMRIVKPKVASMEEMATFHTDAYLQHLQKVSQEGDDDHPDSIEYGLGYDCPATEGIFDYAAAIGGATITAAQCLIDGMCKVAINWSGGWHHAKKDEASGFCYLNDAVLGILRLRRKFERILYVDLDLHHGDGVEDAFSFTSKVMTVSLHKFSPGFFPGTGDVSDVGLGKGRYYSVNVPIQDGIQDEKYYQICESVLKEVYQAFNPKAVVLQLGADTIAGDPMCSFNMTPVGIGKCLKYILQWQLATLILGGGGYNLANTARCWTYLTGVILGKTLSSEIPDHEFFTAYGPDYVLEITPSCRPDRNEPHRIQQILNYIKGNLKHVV

[9] = biological target: T4, Histone deacetylase 9; assay: Inhibition of HDAC9 (unknown origin) at 1 uM incubated for 30 mins in presence of BSA and DTT by fluorescence assay; outline: as §1

T2 sequence (Q9UQL6 whole entry): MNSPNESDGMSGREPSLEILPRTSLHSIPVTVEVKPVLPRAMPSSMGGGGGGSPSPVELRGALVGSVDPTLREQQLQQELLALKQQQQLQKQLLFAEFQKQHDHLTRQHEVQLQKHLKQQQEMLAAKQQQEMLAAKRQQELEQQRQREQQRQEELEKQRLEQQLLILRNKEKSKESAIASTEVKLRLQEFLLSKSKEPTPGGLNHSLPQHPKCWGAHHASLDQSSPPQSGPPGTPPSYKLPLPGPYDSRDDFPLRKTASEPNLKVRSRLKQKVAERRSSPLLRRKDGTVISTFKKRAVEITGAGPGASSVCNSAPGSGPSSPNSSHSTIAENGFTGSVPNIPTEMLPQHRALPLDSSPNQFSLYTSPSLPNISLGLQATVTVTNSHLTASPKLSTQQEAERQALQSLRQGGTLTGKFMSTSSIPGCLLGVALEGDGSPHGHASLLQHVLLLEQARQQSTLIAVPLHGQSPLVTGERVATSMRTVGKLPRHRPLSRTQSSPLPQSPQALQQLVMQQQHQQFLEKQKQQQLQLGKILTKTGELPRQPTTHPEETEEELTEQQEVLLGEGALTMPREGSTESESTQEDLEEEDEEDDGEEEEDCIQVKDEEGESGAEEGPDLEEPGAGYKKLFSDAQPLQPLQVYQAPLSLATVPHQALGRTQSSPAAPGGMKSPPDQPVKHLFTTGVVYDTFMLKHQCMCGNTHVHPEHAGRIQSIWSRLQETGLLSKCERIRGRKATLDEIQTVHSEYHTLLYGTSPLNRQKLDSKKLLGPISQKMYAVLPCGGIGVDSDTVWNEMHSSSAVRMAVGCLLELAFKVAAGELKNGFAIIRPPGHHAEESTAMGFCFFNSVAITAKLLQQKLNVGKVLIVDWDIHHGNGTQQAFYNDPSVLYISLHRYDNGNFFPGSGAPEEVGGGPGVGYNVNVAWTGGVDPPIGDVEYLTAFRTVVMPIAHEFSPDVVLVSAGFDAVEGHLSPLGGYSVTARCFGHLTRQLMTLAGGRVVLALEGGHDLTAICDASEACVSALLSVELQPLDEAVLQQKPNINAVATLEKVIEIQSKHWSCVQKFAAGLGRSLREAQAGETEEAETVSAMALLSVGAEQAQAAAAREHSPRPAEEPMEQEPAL
T1 sequence (P56524 whole entry, canonical isoform): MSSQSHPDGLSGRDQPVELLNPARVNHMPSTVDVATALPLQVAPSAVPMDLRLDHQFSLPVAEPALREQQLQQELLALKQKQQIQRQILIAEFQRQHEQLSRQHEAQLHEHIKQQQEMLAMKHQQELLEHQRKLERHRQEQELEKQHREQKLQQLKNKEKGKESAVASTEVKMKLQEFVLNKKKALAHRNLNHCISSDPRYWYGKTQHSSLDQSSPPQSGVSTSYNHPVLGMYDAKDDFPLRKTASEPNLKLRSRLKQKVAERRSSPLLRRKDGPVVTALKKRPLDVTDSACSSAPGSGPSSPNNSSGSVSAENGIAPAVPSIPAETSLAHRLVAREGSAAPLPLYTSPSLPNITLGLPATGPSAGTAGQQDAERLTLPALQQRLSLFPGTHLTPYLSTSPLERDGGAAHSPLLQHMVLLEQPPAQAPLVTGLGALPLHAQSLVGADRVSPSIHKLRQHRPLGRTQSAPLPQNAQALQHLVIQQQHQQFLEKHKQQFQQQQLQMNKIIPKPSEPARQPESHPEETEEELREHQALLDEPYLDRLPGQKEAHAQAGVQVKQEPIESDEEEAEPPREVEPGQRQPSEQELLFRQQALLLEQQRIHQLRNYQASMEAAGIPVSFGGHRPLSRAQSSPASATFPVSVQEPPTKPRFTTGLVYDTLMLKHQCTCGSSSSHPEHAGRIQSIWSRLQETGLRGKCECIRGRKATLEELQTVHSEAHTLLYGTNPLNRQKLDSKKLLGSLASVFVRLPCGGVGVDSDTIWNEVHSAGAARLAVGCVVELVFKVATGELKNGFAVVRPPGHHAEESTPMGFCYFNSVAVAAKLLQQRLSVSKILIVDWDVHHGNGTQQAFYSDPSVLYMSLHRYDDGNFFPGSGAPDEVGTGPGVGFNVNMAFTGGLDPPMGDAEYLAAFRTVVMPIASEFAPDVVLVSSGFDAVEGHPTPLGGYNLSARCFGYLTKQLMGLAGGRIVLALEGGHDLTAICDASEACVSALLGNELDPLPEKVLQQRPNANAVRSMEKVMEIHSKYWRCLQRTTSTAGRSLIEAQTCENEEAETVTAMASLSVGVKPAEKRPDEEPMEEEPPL
T4 sequence (Q9UKV0 whole entry): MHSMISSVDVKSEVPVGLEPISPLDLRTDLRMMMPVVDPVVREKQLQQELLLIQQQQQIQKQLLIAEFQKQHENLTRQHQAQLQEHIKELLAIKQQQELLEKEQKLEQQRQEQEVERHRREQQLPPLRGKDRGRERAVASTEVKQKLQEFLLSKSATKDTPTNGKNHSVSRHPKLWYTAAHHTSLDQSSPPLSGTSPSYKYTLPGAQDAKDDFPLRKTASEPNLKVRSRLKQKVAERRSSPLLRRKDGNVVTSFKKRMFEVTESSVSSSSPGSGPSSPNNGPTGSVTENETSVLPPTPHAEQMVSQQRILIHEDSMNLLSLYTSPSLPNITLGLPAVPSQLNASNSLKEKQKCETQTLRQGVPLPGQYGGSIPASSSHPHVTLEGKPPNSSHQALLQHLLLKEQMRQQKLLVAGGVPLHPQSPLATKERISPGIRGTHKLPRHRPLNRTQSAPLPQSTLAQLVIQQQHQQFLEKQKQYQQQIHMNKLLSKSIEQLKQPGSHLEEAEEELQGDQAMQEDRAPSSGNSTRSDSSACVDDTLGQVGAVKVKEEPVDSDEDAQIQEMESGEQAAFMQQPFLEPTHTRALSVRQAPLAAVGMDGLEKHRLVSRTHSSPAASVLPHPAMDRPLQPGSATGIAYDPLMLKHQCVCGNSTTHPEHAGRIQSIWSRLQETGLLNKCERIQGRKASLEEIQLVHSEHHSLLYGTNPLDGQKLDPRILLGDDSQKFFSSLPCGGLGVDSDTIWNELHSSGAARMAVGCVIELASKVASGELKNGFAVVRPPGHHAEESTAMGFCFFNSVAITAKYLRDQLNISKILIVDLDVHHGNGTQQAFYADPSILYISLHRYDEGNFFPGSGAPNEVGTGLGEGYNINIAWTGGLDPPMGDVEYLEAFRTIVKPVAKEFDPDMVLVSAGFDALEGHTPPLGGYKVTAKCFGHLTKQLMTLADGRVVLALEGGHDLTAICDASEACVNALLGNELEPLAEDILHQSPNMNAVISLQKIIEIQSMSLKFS

| Compound | IC50 [1] | IC50 [2] | IC50 [3] | IC50 [4] | IC50 [5] | inhibition [6] | inhibition [7] | inhibition [8] | inhibition [9] |
| --- | --- | --- | --- | --- | --- | --- | --- | --- | --- |
| CC(C)[C@@H]1NC(=O)[C@]2(C)CSC(=N2)c2csc(n2)CNC(=O)C[C@@H](/C=C/CCSSC[C@H](NC(=O)OC(C)(C)C)C(=O)OC(C)(C)C)OC1=O | Not Active | Not Active | Not Active | Not Active | 0.5 nM | < 20% | < 20% | 35% | < 20% |
| CC(C)[C@@H]1NC(=O)[C@]2(C)CSC(=N2)c2csc(n2)CNC(=O)C[C@@H](/C=C/CCSSCC/C=C/[C@@H]2CC(=O)NCc3nc(cs3)C3=N[C@@](C)(CS3)C(=O)N[C@@H](C(C)C)C(=O)O2)OC1=O | Not Active | Not Active | Not Active | Not Active | 0.2 nM | < 20% | < 20% | 40% | < 20% |
